Results on 48 sequences are retold here after the EternaBench riboswitch data.

What is called apparent Kd is the concentration giving half-maximal binding under the conditions of the assay.

This series concerns MS2 coat protein. The series is described as follows: apparent Kd, MS2 coat protein; higher = weaker binding; RNA-MaP array; FMN 200 µM where present. In a few lines:
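On Illumina sequencing-chip clusters, designs were transcribed by stalled E. coli RNA polymerase and titrated with SNAP-549-labelled MS2 coat protein (0.7 or 1.5 nM, doubling to 3 µM), without and then with constant ligand, in 100 mM Tris-HCl pH 7.5, 80 mM KCl, 4 mM MgCl2, BSA, DTT, yeast tRNA and Tween-20. Apparent Kd is the median of filtered per-cluster curve fits to green signal normalised to red-channel RNA signal and control-cluster median Fmax.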

The mark [1] stands for this setting: designed as: OFF switch for flavin mononucleotide, no ligand.
[2] abbreviates: ligand present: flavin mononucleotide, designed as: OFF switch for flavin mononucleotide.
The mark [3] stands for this setting: designed as: ON switch for flavin mononucleotide, no ligand.
Where [4] appears, read: ligand present: flavin mononucleotide, designed as: ON switch for flavin mononucleotide.

For the sequence “AUCAGCUCGUCAGGAUAUACGUCACUGCGUCAGCAGUGUGGUAAGACCACAUGAGGAUCACCCAUGUAGAAGGGACGAGCUGAU”, the “apparent Kd” value is, setting by setting: under setting [1], 7.94 nM; under setting [2], 24.5 nM.

As to “UCAUGUUUAGAGGAUAUGAUUACUUUUGAGUAAUCAGAAGGCUAGACAUGAGGAUCACCCAUGUCAUAACAUGA”, the “apparent Kd” value amounted to 90 nM under setting [1] and 112 nM under setting [2].

As for “UUUUUCUCAGGAUAUACAUGAGGAUCACCCAUGUAUAUUGAAGAUAAUACAUGGGAAUGUAGAAGGGAGCUCAU”, the “apparent Kd” value by setting is: under setting [1], 109 nM; under setting [2], 115 nM.

“CCGUGGCAAGGAUAUACAUAGGAGAGGAAGGCAAGAGGUGGACAUGAGGAUCACCCAUGUAGAAGGUGCAGAUC”: the “apparent Kd” value by setting is: under setting [1], 226 nM; under setting [2], 236 nM.

With “CAGAUAAAAGUGUGGUCCUCGACAUGAGGAUCACCCAUGUACGAGGAUAUGUAAUAUACGGUAUAGCAGAAGGCGUAUGGGUGU”, the “apparent Kd” value turned out to be 37.7 nM under setting [1] and 36.2 nM under setting [2].

Take “UGAAAUCAUGUAGGAUAUGCAUGGCGAAGCUACGCAGAAGGACAUGAGGAUCACCCAUGUUCGAGGGUCUGAGUACAGAUCCAA”: the “apparent Kd” value is, setting by setting: under setting [1], 25.2 nM; under setting [2], 162 nM.

Turning to “ACGUUUUUUGAGGAUAUGCGACGUUUUUUCGUCGUAGAAGGCGAUACAUGAGGAUCACCCAUGUUUAUGGGCAU”, the “apparent Kd” value runs as follows: under setting [1], 126 nM; under setting [2], 174 nM.

Consider “GAGUCUCUAUUAGAACCGAUACGAACAUGAGGAUCACCCAUGUAGGAUAUGCUAAAAGUUGUGUUGCAGAAGGACAUUUAAAGC”, for which the “apparent Kd” value runs as follows: under setting [1], 10.6 nM; under setting [2], 9.89 nM.

Turning to “AUGGAUAUCACAGGAUAUGCCCGGGAUACCCGGGCAGAAGGGUGAUCCAUCCUAUGUAAAUACAUGAGGAUCACCCAUGUGUCC”, the “apparent Kd” value came out at 75 nM under setting [3] and 71.2 nM under setting [4].

Turning to “AUGCUUUUUGUAGGAUAUACAUACGGUACGUAUGUAGAAGGACAUGAGGAUCACCCAUGUAAAUUAUUAUUAAAUAUCAUACUU”, the “apparent Kd” value came to 12.7 nM under setting [1] and 12.2 nM under setting [2].

On to “AUACACUUAGUGAGGAUAUCGUUUUCUUUACGGAUCGAGAAGGCACAUGAGGAUCACCCAUGUUUGACGUGAAU”, for which the “apparent Kd” value runs as follows: under setting [1], 21.4 nM; under setting [2], 68.9 nM.

In the case of “AAAUAAAAUAUAGGAUAUGGAAACAUGAGGAUCACCCAUGUAUGAUAAGAUAAAUAAUGAUAUAGCCAGAAGGAUACAAUAUAA”, the “apparent Kd” value is, setting by setting: under setting [3], 31 nM; under setting [4], 38.3 nM.

With “UGGGAUGGCUAGAAGGCUCCGUAAACUACAGGGAGAGGAUAUGGCACAUGAGGAUCACCCAUGUGUACCUGUAGGUGAUCCACA”, the “apparent Kd” value came to 19 nM under setting [1] and 90.8 nM under setting [2].

As for “AUUUAUGGCCAGAAGGACAUGAGGAUCACCCAUGUAGGAUAUGGACGAUUUUGCUCGGCGGUUCGUUUAGGAAUCACCGGUGGU”, the “apparent Kd” value under setting [3] was 7.88 nM and the “apparent Kd” value under setting [4] was 6.38 nM.

As to “AGUCGUCAAGGAUAUAUAGUGAAGCACAAGCAGUGCCCUCUACAUGAGGAUCACCCAUGUAGAAGGUGGCGACU”, the “apparent Kd” value came to 15.6 nM under setting [1] and 14.2 nM under setting [2].

As for “CGCAUCUCCUCAAUUCCUUCACAUGAGGAUCACCCAUGUAGGGAGGAUAUGCAAGCCUAUUGGCGGCAGAAGGCCCUGCAAUGG”, the “apparent Kd” value runs as follows: under setting [1], 72.9 nM; under setting [2], 67.4 nM.

As for “AUCAGCUCGUCAGGAUAUACGUCACUGCGUCAACAGUGUGGUAAGAUCACAUGAGGAUCACCCAUGUAGAAGGGACGAGCUGAU”, the “apparent Kd” value reads like this: under setting [1], 14.6 nM; under setting [2], 266 nM.

As to “AUACAACAUGAGGAUCACCCAUGUGAGGAUAUGCGAUACAUCAUCAUCAUCAUCAAUCGCAGAAGGCACAACAU”, the “apparent Kd” value worked out at 50.2 nM under setting [1] and 55 nM under setting [2].

Turning to “ACGUUUUAUGCAGGAUAUUGAAAUAUAUUUAAACAAGAAGGGCAAUACAUGAGGAUCACCCAUGUCAGCAUGGUAUUUAAGUUC”, the “apparent Kd” value turned out to be 43.9 nM under setting [1] and 45.4 nM under setting [2].

Take “UGUAUGGACAGAGGAUAUACCGAUAGGAUCUACUAUCGAAUAAUCCUCACAUGAGGAUCACCCAUGUAGAAGGCUGUCCAUACU”: the “apparent Kd” value is, setting by setting: under setting [1], 21.2 nM; under setting [2], 142 nM.

With “UUGAGGUCAGGAUAUGCAUGGCGGGACUUGCGUCGUGGCGUGCAGAAGGGACAUGAGGAUCACCCAUGUGGAGC”, the “apparent Kd” value reads like this: under setting [1], 75.2 nM; under setting [2], 211 nM.

As to “AAAUUAAGUGUGAGGAUAUGCUGGUCCUUAGAUCAGCAGAAGGCACAUGAGGAUCACCCAUGUAAUAUAUUUAA”, the “apparent Kd” value reads like this: under setting [1], 38.9 nM; under setting [2], 193 nM.

For the sequence “GAUUCACAUGAGGAUCACCCAUGUGAGGAUAUCUAGGUGCGGAGGCUAAGACCUCCAGAGAGAAGGCACAUGGC”, the “apparent Kd” value under setting [1] is 24.2 nM and the “apparent Kd” value under setting [2] came out at 36.8 nM.

Turning to “CUCGUCUGGAAACGGAGCGGCCAACAUGAGGAUCACCCAUGUGAGGAUAUGCCUACUAAAAGUAGGCAGAAGGCGCAAUUGGCA”, the “apparent Kd” value under setting [1] worked out at 20.3 nM and the “apparent Kd” value under setting [2] was 36 nM.

For “CUGAUGUUAGGAUAUCAGGCACCCGCCACUGGCAGGGCGCAUGAGAAGGGACAUGAGGAUCACCCAUGUAGUAA”, the “apparent Kd” value was determined as 25.2 nM under setting [1] and 60.1 nM under setting [2].

Regarding “CCGGCUGCUGUGAGGAUAUGCCUGUGCGCCCGCGGGCAGAAGGCACAUGAGGAUCACCCAUGUCCUGCGGUCCC”, the “apparent Kd” value runs as follows: under setting [1], 39 nM; under setting [2], 41.2 nM.

In the case of “GCCUAUGUGGAGGAUAUCGACUUCGAAAGAAGUCGAGAAGGCCACACAUGAGGAUCACCCAUGUGAUGCCAGGC”, the “apparent Kd” value is, setting by setting: under setting [1], 122 nM; under setting [2], 86 nM.

As for “UGUUGUAUUACAGGAUAUCUAGUAUAUUUAUUUAGAGAAGGGUAUUCACAUGAGGAUCACCCAUGUAUAUACGAGGAAGUUGUG”, the “apparent Kd” value under setting [3] is 41.1 nM and the “apparent Kd” value under setting [4] was determined as 40.2 nM.

Take “UGGUACUAGGGAGGAUAUGGGAAGAUACAUGAGGAUCACCCAUGUUUAAGAAUGCCGAGAGGGAACUAGAAGGCCCUAGUACCU”: the “apparent Kd” value under setting [4] amounted to 14.5 nM.

Regarding “GGAUGACAAAGUCAUCCAAUUCGAACAUGAGGAUCACCCAUGUAGGAUAUGCUACUCAAAGAGUAGCAGAAGGACAUGUGCCUU”, the “apparent Kd” value turned out to be 31.7 nM under setting [1] and 173 nM under setting [2].

For the sequence “AUAGAAGUCUAGAAGGACCUAGCUGUAUACCAUCAGGUAUAUACGCUAGGUAGGAUAUGGGACAUGAGGAUCACCCAUGUGUUG”, the “apparent Kd” value reads like this: under setting [3], 48 nM; under setting [4], 22.6 nM.

With “CCAGCGUAUGUGAGGAUAUGCUGGUCCUUGGAUCAGCAGAAGGCACAUGAGGAUCACCCAUGUGAGAGCGUUGG”, the “apparent Kd” value turned out to be 25.7 nM under setting [1] and 197 nM under setting [2].

With “AUUUAGUGAGGAUAUGUGGCUUCGAUCGUGAGAUCGAGGCUACAGAAGGCACAUGAGGAUCACCCAUGUUCCUC”, the “apparent Kd” value reads like this: under setting [1], 37.6 nM; under setting [2], 498 nM.

Regarding “CCGCCACAUGAGGAUCACCCAUGUCAGGAUAUCUAUCAUAGCAUCGAAAGAUGCGGGUAGAGAAGGGACUAUCC”, the “apparent Kd” value under setting [1] is 28.8 nM and the “apparent Kd” value under setting [2] was found to be 32.2 nM.

In the case of “AGAAACUACGAGAAGGACAUAUGGUUCUUCAGAUACAUGAGGAUCACCCAUGUAGGAUAUCGUAGUUUCAGGAUCGUGAGAUCA”, the “apparent Kd” value was 6.51 nM under setting [1] and 9.68 nM under setting [2].

On to “GGGUACAUCGGAGGAUAUCAUGUAAAUACAUGAGGAUCACCCAUGUCGAUGGAGACAUCGGAGAUUGAGAAGGUCGAUGUACCG”, for which the “apparent Kd” value by setting is: under setting [3], 197 nM; under setting [4], 9.52 nM.

Regarding “AGGGCAACAGGAUAUCAUACAAUCUACAUGAGGAUCACCCAUGUGCCUCUUUUCAUACUGUGAGAAGGGUUGUCGG”, the “apparent Kd” value was 64.8 nM under setting [1] and 63.8 nM under setting [2].

“UGAUUACGAGGAUAUACAUGAGGAUCACCCAUGUAGUCAGGGCCCAUACUCCGAGCAUGUAGAAGGCGUUGUCU”: the “apparent Kd” value runs as follows: under setting [1], 32.7 nM; under setting [2], 48.8 nM.

With “GAGUGGUAAAGAGGAUAUGCAUUGUUAUUAAAUGCAGAAGGUUUUAACAUGAGGAUCACCCAUGUAGGACUAUUCCUGUGUUUC”, the “apparent Kd” value runs as follows: under setting [3], 14.8 nM; under setting [4], 12.2 nM.

On to “CCAUCUUGUCGAGGAUAUAUUAACAUGACAUGAGACACAUGAGGAUCACCCAUGUAUGUUGUUGUAUAGAAGGCGACUACAUGA”, for which the “apparent Kd” value is, setting by setting: under setting [3], 50.4 nM; under setting [4], 51.2 nM.

“CUGACAGUGUAGCGCGUCUAGCCAGAGGAUAUCCACAUGAGGAUCACCCAUGUCAUGUCCUCGCGGGAGAAGGCUGGCUUGGCG”: the “apparent Kd” value came out at 204 nM under setting [1] and 54.3 nM under setting [2].

Consider “UUGGACGUCGUAGGAUAUGUAGGAUAUUCCUACAUGAGGAUCACCCAUGUUGACAUGGAAGAAGGACACAAGGACGAUGUCCAU”, for which the “apparent Kd” value reads like this: under setting [3], 664 nM; under setting [4], 15.8 nM.

On to “GCUGAUGCAGGAUAUAUAUGAAGCGUUCGAAUAGAAUGCGAACAUGAGGAUCACCCAUGUAGAAGGGCAUUGGC”, for which the “apparent Kd” value turned out to be 14.6 nM under setting [1] and 20.1 nM under setting [2].

Consider “CAGUACUGAGGAUAUACAUGAGGAUCACCCAUGUGCCUAAGGUAGGAUACUACCAUUAGUAGAAGGCAGUACUG”, for which the “apparent Kd” value reads like this: under setting [1], 13.8 nM; under setting [2], 29.6 nM.

Take “UGAUAGCACAGAGGAUAUGCGUAGAGUUAUCACUACAUGAGGAUCACCCAUGUAGAAGGCUGUGCUAUCUAAGUCGGAAACGAC”: the “apparent Kd” value by setting is: under setting [1], 5.89 nM; under setting [2], 6.17 nM.

Regarding “AUCUUGAGAGGAUAUACAUGAGGAUCACCCAUGUUGCUAACACCAUGAGCUCAUUUACGUAGAAGGCUCAUCCG”, the “apparent Kd” value reads like this: under setting [1], 17.7 nM; under setting [2], 17.2 nM.

For “GUGUACAGAGGAUAUAUAUGAGCUAGGAAACUAGCAAGAUCACAUGAGGAUCACCCAUGUAGAAGGCUGUACAC”, the “apparent Kd” value under setting [1] was determined as 114 nM and the “apparent Kd” value under setting [2] amounted to 1210 nM.

On to “CGACAGCACACAGGAUAUCCUCGACUUUGUCGAGGAGAAGGGUGUAAACAUGAGGAUCACCCAUGUAUGCUGUCGAAAUUUAAU”, for which the “apparent Kd” value worked out at 308 nM under setting [3] and 30.7 nM under setting [4].
